Source: ChEMBL document CHEMBL2034927, “Design, synthesis, anti-HIV evaluation and molecular modeling of piperidine-linked amino-triazine derivatives as potent non-nucleoside reverse transcriptase inhibitors” (Bioorg Med Chem, 2012)

Experiments:
[1] = Selectivity index, ratio of CC50 for human MT4 cells to EC50 for wild type HIV1 3B; assay type: toxicity, cell-based; settings: read-out: Ratio CC50/EC50
How it was run: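 HIV-1 IIIB stock at 100–300 CCID50 was added to MT-4 cells at 6 × 10⁵ cells/mL, with serial fivefold compound dilutions and mock-infected wells run in parallel. Viability was read by MTT at 540 and 690 nm after 5 days, using the median OD of three wells. EC50 is 50% protection from HIV-induced cytotoxicity, and CC50 is a 50% reduction of mock-infected OD540. SI is CC50/EC50.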

[2] = system: Human immunodeficiency virus 1; assay: Fold resistance, ratio of EC50 for HIV1 RES056 harboring reverse transcriptase K103N/Y181C RT mutant to EC50 for wild type HIV1 3B; assay type: functional
How it was run: (§1)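 MT-4 cells at 6 × 10⁵ cells/mL were infected with the double mutant HIV-1 RES056 (K103N+Y181C), with serial fivefold compound dilutions. After 5 days, viability was read by MTT at 540 and 690 nm, using the median OD of three wells. EC50 is 50% protection against virus-induced cytotoxicity, and CC50 is a 50% drop in OD540 of mock-infected cells. Fold resistance is the RES056 EC50 divided by the IIIB EC50.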

[3] = Cytotoxicity against human MT4 cells after 5 days by MTT assay; assay type: cell-based
How it was run: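 MT-4 cells at 6 × 10⁵ cells/mL were mock-infected with culture medium and exposed to serial fivefold dilutions of compound. After 5 days, viability was measured by MTT reduction at 540 and 690 nm, using the median OD of three wells. CC50 is the concentration reducing OD540 of the mock-infected control by 50%.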

[4] = system: Human immunodeficiency virus 1; assay: Antiviral activity against HIV1 RES056 harboring reverse transcriptase K103N/Y181C mutant infected in human MT4 cells assessed as inhibition of virus-induced cytopathic effect after 5 days by MTT assay; assay type: functional, organism-based; settings: Human immunodeficiency virus 1, RES056, MT4, 120 h; how it was run: as §1
[5] = Selectivity index, ratio of CC50 for human MT4 cells to EC50 for HIV1 RES056 harboring reverse transcriptase K103N/Y181C RT mutant; assay type: toxicity, cell-based; settings: read-out: Ratio CC50/EC50
[6] = system: Human immunodeficiency virus 1; assay: Antiviral activity against HIV1 3B infected in human MT4 cells assessed as inhibition of virus-induced cytopathic effect after 5 days by MTT assay; assay type: functional, organism-based; settings: Human immunodeficiency virus 1, 3B, MT4, 120 h
How it was run: (§2)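 MT-4 cells spun 5 min at 1000 rpm, resuspended at 6 × 10⁵ cells/mL, then infected with HIV-1 IIIB or HIV-2 ROD at 100–300 CCID50. Test compounds were added as serial fivefold dilutions. After 5 days, viability was read by MTT reduction at 540 and 690 nm, using the median OD of three wells. EC50 is the concentration giving 50% protection against virus-induced cytotoxicity.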

[7] = system: Human immunodeficiency virus 2; assay: Antiviral activity against HIV2 ROD infected in human MT4 cells assessed as inhibition of virus-induced cytopathic effect after 5 days by MTT assay; assay type: functional, organism-based; settings: Human immunodeficiency virus 2, ISOLATE ROD, MT4, 120 h; how it was run: as §2

SMILES | selectivity ratio [1] | Ratio EC50 [2] | CC50 at 120 h [3] | EC50 [4] | selectivity ratio [5] | EC50 [6] | EC50 [7]
Cc1cc(C)c(Nc2nc(N)nc(NC3CCN(Cc4ccc(C#N)cc4)CC3)n2)c(C)c1 | 576 | >575.8 | 3.26 µM | > 3.26 µM | < 1 | 0.00566 µM | > 3.26 µM
CCOC(=O)c1ccc(CN2CCC(Nc3nc(N)nc(Nc4c(C)cc(C)cc4C)n3)CC2)cc1 | 512 | >511.6 | 5.91 µM | > 5.91 µM | < 1 | 0.0116 µM | > 5.91 µM
Cc1cc(C)c(Nc2nc(N)nc(NC3CCN(Cc4ccc(C(N)=O)cc4)CC3)n2)c(C)c1 | 3640 | 162.8 | 74.4 µM | 3.33 µM | 22 | 0.0204 µM | > 74.4 µM
Cc1cc(C)c(Nc2nc(N)nc(NC3CCN(Cc4ccc(S(N)(=O)=O)cc4)CC3)n2)c(C)c1 | 3450 | 105.7 | 19.9 µM | 0.61 µM | 32 | 0.00575 µM | > 19.9 µM
Cc1cc(C)c(Nc2nc(N)nc(NC3CCN(Cc4ccc(S(C)(=O)=O)cc4)CC3)n2)c(C)c1 | 911 | 887.5 | 5.06 µM | 4.92 µM | 1 | 0.00555 µM | > 5.06 µM
Cc1cc(C)c(Nc2nc(N)nc(NC3CCN(Cc4ccccc4)CC3)n2)c(C)c1 | 2300 | 481.3 | 23.6 µM | 4.93 µM | 5 | 0.0103 µM | > 23.6 µM
Cc1cc(C)c(Nc2nc(N)nc(NC3CCN(Cc4ccc([N+](=O)[O-])cc4)CC3)n2)c(C)c1 | 439 | >439.1 | 3.46 µM | > 3.46 µM | < 1 | 0.00787 µM | > 3.46 µM
CNc1nc(Nc2c(C)cc(C)cc2C)nc(NC2CCN(Cc3ccncc3)CC2)n1 | 3560 | 76.4 | 25.8 µM | 0.55 µM | 47 | 0.00725 µM | > 25.8 µM
CCOC(=O)c1ccc(CN2CCC(Nc3nc(NC)nc(Nc4c(C)cc(C)cc4C)n3)CC2)cc1 | 297 | >297 | 4.95 µM | > 4.95 µM | < 1 | 0.0167 µM | > 4.95 µM
CNc1nc(Nc2c(C)cc(C)cc2C)nc(NC2CCN(Cc3ccc(C(N)=O)cc3)CC2)n1 | 5940 | 121.6 | 27.4 µM | 0.56 µM | 49 | 0.00461 µM | > 27.4 µM
CNc1nc(Nc2c(C)cc(C)cc2C)nc(NC2CCN(Cc3ccc(S(N)(=O)=O)cc3)CC2)n1 | 2120 | 72.7 | 14.8 µM | 0.51 µM | 29 | 0.00699 µM | > 14.8 µM
CNc1nc(Nc2c(C)cc(C)cc2C)nc(NC2CCN(Cc3ccc(S(C)(=O)=O)cc3)CC2)n1 | 1590 | 549.8 | 9.64 µM | 3.33 µM | 3 | 0.00606 µM | > 9.64 µM
COc1nc(Nc2c(C)cc(C)cc2C)nc(NC2CCN(Cc3ccncc3)CC2)n1 | 2320 | 111.1 | 30.9 µM | 1.48 µM | 21 | 0.0133 µM | > 30.9 µM
CCOC(=O)c1ccc(CN2CCC(Nc3nc(Nc4c(C)cc(C)cc4C)nc(OC)n3)CC2)cc1 | 577 | >576.6 | 8.48 µM | > 8.48 µM | < 1 | 0.0147 µM | > 8.48 µM
COc1nc(Nc2c(C)cc(C)cc2C)nc(NC2CCN(Cc3ccc(C(N)=O)cc3)CC2)n1 | 3870 | 128.3 | 33.4 µM | 1.11 µM | 30 | 0.00864 µM | > 33.4 µM
COc1nc(Nc2c(C)cc(C)cc2C)nc(NC2CCN(Cc3ccc(S(N)(=O)=O)cc3)CC2)n1 | 1850 | 88.2 | 19.6 µM | 0.94 µM | 21 | 0.0106 µM | > 19.6 µM
COc1nc(Nc2c(C)cc(C)cc2C)nc(NC2CCN(Cc3ccc(S(C)(=O)=O)cc3)CC2)n1 | 1130 | >=133.3 | 13.5 µM | ≥ 1.59 µM | ≤ 8 | 0.0119 µM | > 13.5 µM
CC(C)Nc1cccnc1N1CCN(C(=O)c2cc3cc(NS(C)(=O)=O)ccc3[nH]2)CC1.CS(=O)(=O)O [DELAVIRDINE MESYLATE] | > 1030 | >1033.6 | > 36.2 µM | > 36.2 µM | ≥ 1 | 0.035 µM | –
O=C1Nc2ccc(Cl)cc2[C@@](C#CC2CC2)(C(F)(F)F)O1 [EFAVIRENZ] | > 964 | 83.6 | > 6.34 µM | 0.55 µM | > 12 | 0.00657 µM | –
Cc1cc(C#N)cc(C)c1Oc1nc(Nc2ccc(C#N)cc2)nc(N)c1Br [ETRAVIRINE] | – | 15.5 | – | – | 817 | – | –
Cc1ccnc2c1NC(=O)c1cccnc1N2C1CC1 [NEVIRAPINE] | > 75 | >75 | > 15 µM | > 15 µM | ≥ 1 | – | –
Nc1ccn([C@H]2CC[C@@H](CO)O2)c(=O)n1 [ZALCITABINE] | > 68 | – | > 94.7 µM | – | – | 1.39 µM | 1.67 µM
Cc1cn([C@H]2C[C@H](N=[N+]=[N-])[C@@H](CO)O2)c(=O)[nH]c1=O [ZIDOVUDINE] | ≥ 8300 | 1.9 | ≥ 49.8 µM | 0.01 µM | ≥ 4400 | – | 0.007 µM
